Experimental data of several laboratories.
Compare with care: the assays were run in different laboratories.
PPARA: Peroxisome proliferator-activated receptor alpha (PPARA, Homo sapiens, UniProt Q07869)

SMILES	target	assay	system	setting	measurement	result
C#Cc1n[nH]c2c(-c3cn([C@@H](C)c4ccccn4)c(=O)[nH]c3=O)cc(F)cc12	Eukaryotic elongation factor 2 kinase (EEF2K, Homo sapiens, UniProt O00418)	enzyme activity, inhibitor	–	0.1 µM	inhibition	4.2%
CN[C@@H](C)C(=O)N[C@@H](CNC(=O)c1ccc(S(=O)(=O)F)c(OC)c1)C(=O)N1CCC[C@H]1C(=O)N[C@@H]1CCc2c(F)cccc21	E3 ubiquitin-protein ligase XIAP, BIR3 (XIAP, Homo sapiens, UniProt P98170)	enzyme activity, inhibitor	–	–	kinact	0.0258 s⁻¹
Cc1nn(C)cc1-c1nc2c(N3CCN(Cc4ccc(Cl)cc4)CC3)c(Cl)cnc2[nH]1	Cyclin-dependent kinase-like 1 (CDKL1, Homo sapiens, UniProt Q00532)	binding, competition with immobilised ligand	–	1 µM	remaining binding	100%
O=C(Nc1cccnn1)N1CCN([C@@H]2CCOc3cc(C(F)(F)F)ccc32)CC1	Interstitial collagenase (MMP1, Homo sapiens, UniProt P03956)	cell-free assay	–	20 µM	inhibition	8%
O=S(=O)(O)C(F)(F)C(F)(F)C(F)(F)C(F)(F)C(F)(F)C(F)(F)F	PPARA	reporter gene, agonist, luciferase	COS-7	–	Emax	67%
CC1CCC(C(C)C)C(P(=O)(c2ccccc2)c2ccccc2)C1 (stereo not drawn)	Potassium voltage-gated channel subfamily A member 5 (KCNA5, Homo sapiens, UniProt P22460)	ion current, inhibitor, patch clamp	–	1 µM	remaining activity	-94.5%
CCOC(=O)c1ccc(OC(=O)CCCCCNC(=N)N)cc1	Ubiquitin carboxyl-terminal hydrolase 7 (USP7, Homo sapiens, UniProt Q93009)	enzyme activity, inhibitor	–	10 µM	inhibition	0%
Clc1cccc(-c2c[nH]c3nccc(N4CCOCC4)c23)c1	Serine/threonine-protein kinase 4 (STK4, Homo sapiens, UniProt Q13043)	thermal stability, DSF	–	–	ΔTm	> 7.4 °C
Nc1ncc(-c2nc(N3CCOCC3)nc(N3CCOCC3)n2)c(C(F)F)n1	Serine/threonine-protein kinase OSR1 (OXSR1, Homo sapiens, UniProt O95747)	binding, competition with immobilised ligand	–	10 µM	remaining binding	54%
O=C(O)C(F)(OC(F)(F)C(F)(F)C(F)(F)F)C(F)(F)F (stereo not drawn)	PPARA	reporter gene, agonist, luciferase	–	–	Emax	134%
COc1ncccc1-c1cnn2ccc(N3CCN(C(=O)OC(C)C)CC3)nc12	Mitogen-activated protein kinase kinase kinase 1 (MAP3K1, Homo sapiens, UniProt Q13233)	binding, competition with immobilised ligand	–	1 µM	remaining binding	49%
O=S(=O)(O)C(F)(F)C(F)(F)C(F)(F)C(F)(F)C(F)(F)C(F)(F)C(F)(F)C(F)(F)F	PPARA	reporter gene, agonist, luciferase	–	–	Emax	33%
COc1cc(Nc2ncc(F)c(Nc3ccc4c(n3)NC(=O)C(C)(C)O4)n2)cc(OC)c1OC	Serine/threonine-protein kinase NIM1 (NIM1K, Homo sapiens, UniProt Q8IY84)	binding, competition with immobilised ligand	–	10 µM	inhibition	84%
COC(=O)CC[C@H](NC(=O)[C@H](CC(C)C)NC(=O)OCc1ccccc1)C(=O)N[C@@H](Cc1cnc[nH]1)C(=O)N[C@@H](CC(=O)OC)C(=O)CF	Caspase-9 (CASP9, Homo sapiens, UniProt P55211)	enzyme activity, inhibitor	–	1 µM	inhibition	50%
CN1CCN(c2ccc(Nc3nccc(-c4ccccc4)n3)cc2C(F)(F)F)CC1	Calcium-dependent protein kinase 1 (CDPK1, Plasmodium falciparum, UniProt P62344)	binding	–	10 µM	remaining binding	13%
